Laboratory results as given in ChEMBL document CHEMBL1134902, “Quinoline-3-carbothioamides and related compounds as novel immunomodulating agents” (2002).

How the values were obtained:
Type in all cases: functional
Mus musculus [1] = test: Activity expressed as percent inhibition of anti-TNP IgM level in TNP-LPS immunized mice, at a dose of 10 mg/kg perorally; conditions: route oral
In short: (§1)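 Female (C57BL/6 × DBA/2)F1 mice, 6 weeks old, immunized i.v. with TNP-LPS on day 0, then randomized (7/group). Compound given orally on days 0 and 1. Serum taken on day 4 and anti-TNP IgM measured by ELISA. Result given as % inhibition of IgM level versus control, with significance by Student's t-test.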

Mus musculus [2] = test: Antinephritic activity against Graft-Versus-Host Disease (GVHD) induced (C57BL/6DBA/2)F1 mice at a dose of 32 mg/kg administered perorally; conditions: route oral
In short: (§2)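 Chronic GVHD induced in 6-week-old female (C57BL/6 × DBA/2)F1 mice by two injections of DBA/2 spleen cells (5 × 10⁷ each), given 5 days apart. Oral dosing once daily for 8 weeks, starting 3 days after the second injection. Urinary albumin measured after the last dose by single radial immunodiffusion with rabbit anti-mouse albumin antiserum. 10 mice/group; % inhibition of proteinuria; Student's t-test.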

Mus musculus [3] = test: Antinephritic activity against Graft-Versus-Host Disease (GVHD) induced (C57BL/6DBA/2) F1 mice at a dose of 32 mg/kg administered perorally; conditions: route oral; in short: as §2
Mus musculus [4] = test: Activity was expressed as percent inhibition of anti-TNP IgM level in TNP-LPS immunized mice, at a dose of 1 mg/kg perorally; conditions: route oral; in short: as §1
Mus musculus [5] = test: Activity was expressed as percent inhibition of anti-TNP IgM level in TNP-LPS immunized mice, at a dose of 0.1 mg/kg perorally; conditions: route oral; in short: as §1
Mus musculus [6] = test: Inhibition of anti-DNA antibody in autoimmune diseased MRL/I mice at a dose of 0.32 mg/Kg administered perorally; conditions: po
Mus musculus [7] = test: Activity was expressed as percent inhibition of anti-TNP IgM level in TNP-LPS immunized mice, at a dose of 100 mg/kg perorally; conditions: route oral; in short: as §1
Mus musculus [8] = test: Activity was expressed as percent inhibition of anti-TNP IgM level in TNP-LPS immunized mice, at a dose of 0.01 mg/kg perorally; conditions: route oral; in short: as §1
Mus musculus [9] = test: Inhibition of histological score (Nephritis in the kidneys) in the autoimmune diseased MRL/l mice at a dose of 3.2 mg/Kg administered perorally; conditions: po
Mus musculus [10] = test: Inhibition of histological score (Nephritis in the kidneys) in the autoimmune diseased MRL/l mice at a dose of 1 mg/Kg administered perorally; conditions: po
Mus musculus [11] = test: Inhibition of anti-DNA antibody in autoimmune diseased MRL/I mice at a dose of 3.2 mg/kg administered perorally; conditions: route oral
Mus musculus [12] = test: Inhibition of anti-DNA antibody in autoimmune diseased MRL/I mice at a dose of 1 mg/kg administered perorally; conditions: route oral
Mus musculus [13] = test: Inhibition of histological score (Nephritis in the kidneys) in the autoimmune diseased MRL/l mice at a dose of 0.32 mg/kg administered perorally; conditions: route oral

`COc1ccc(N(C)/C(S)=C2/C(=O)c3cc(Cl)ccc3N(C)C2=O)cc1` was tested, and the inhibition in vivo at 10 mg/kg (Mus musculus [1]) was 45% and the inhibition in vivo at 32 mg/kg (Mus musculus [2]) was 97%.

For `COCCCN(/C(S)=C1/C(=O)c2cc(Cl)ccc2N(C)C1=O)c1ccccc1`, the inhibition in vivo at 10 mg/kg (Mus musculus [1]) was 31%.

For `Cn1c(=O)c(C(=S)N(c2ccccc2)C(C)(C)C)c(O)c2cc(Cl)ccc21`, the inhibition in vivo at 10 mg/kg (Mus musculus [1]) was 11%.

For `Cc1ccc2c(c1)C(=O)/C(=C(\S)N(C)c1ccccc1)C(=O)N2C`, the inhibition in vivo at 10 mg/kg (Mus musculus [1]) was 20%.

Work on `CSc1ccc(N(C)C(=O)c2c(O)c3cc(SC)ccc3n(C)c2=O)cc1` yielded an inhibition in vivo at 32 mg/kg (Mus musculus [2]) of 87%.

`C=CCN(C(=S)c1c(O)c2cc(Cl)ccc2n(C)c1=O)c1ccccc1` was tested, and the inhibition in vivo at 32 mg/kg (Mus musculus [2]) was 96%.

Work on `CN1C(=O)/C(=C(/S)N(C)c2cccs2)C(=O)c2cc(Cl)ccc21` yielded an inhibition in vivo at 10 mg/kg (Mus musculus [1]) of 19%.

`CN1C(=O)/C(=C(/S)N(C)c2ccccc2)C(=O)c2ccc(Cl)cc21` showed an inhibition in vivo at 32 mg/kg (Mus musculus [2]) of -23%.

With `CSc1ccc2c(c1)c(O)c(S(=O)(=O)N(C)c1ccccc1)c(=O)n2C` the inhibition in vivo at 32 mg/kg (Mus musculus [2]) was 53%.

Work on `COc1cccc(N(C)/C(S)=C2/C(=O)c3cc(Cl)ccc3N(C)C2=O)c1` yielded an inhibition in vivo at 10 mg/kg (Mus musculus [1]) of 30% and an inhibition in vivo at 32 mg/kg (Mus musculus [2]) of 74%.

Work on `CN1C(=O)/C(=C(/S)N(C)c2ccc(F)cc2)C(=O)c2cc(Cl)ccc21` yielded an inhibition in vivo at 10 mg/kg (Mus musculus [1]) of 54%.

`CN1C(=O)/C(=C(/S)N(C)c2ccccc2)C(=O)c2cc(Br)ccc21` was tested, and the inhibition in vivo at 10 mg/kg (Mus musculus [1]) was 56% and the inhibition in vivo at 32 mg/kg (Mus musculus [2]) was 98%.

With `CN1C(=O)/C(=C(/S)N(C)c2cccc(C(F)(F)F)c2)C(=O)c2cc(Cl)ccc21` the inhibition in vivo at 10 mg/kg (Mus musculus [1]) was 29%.

`CSc1ccc2c(c1)c(O)c(C(=O)N(C)c1ccccc1)c(=O)n2C` showed an inhibition in vivo at 32 mg/kg (Mus musculus [3]) of 100%, an inhibition in vivo at 1 mg/kg (Mus musculus [4]) of 50% and an inhibition in vivo at 10 mg/kg (Mus musculus [1]) of 67%. The inhibition in vivo at 0.1 mg/kg (Mus musculus [5]) was 18%.

Work on `CSc1ccc2c(c1)c(=O)c(C(=O)N(C)c1ccccc1)c(S)n2C` yielded an inhibition in vivo at 32 mg/kg (Mus musculus [2]) of 96%.

Work on `CN1C(=O)/C(=C(/S)N(C)c2ccccc2)C(=O)c2ccccc21` yielded an inhibition in vivo at 32 mg/kg (Mus musculus [2]) of 85%.

In the case of `CSc1ccc2c(c1)c(=O)c(C(=S)N(C)c1ccccc1)c(S)n2C`, the inhibition in vivo at 32 mg/kg (Mus musculus [2]) is reported as 37%.

Compound `CN1C(=O)/C(=C(/S)N(C)c2ccc(Cl)cc2)C(=O)c2cc(Cl)ccc21` has an inhibition in vivo at 10 mg/kg (Mus musculus [1]) of 47%.

With `CN1C(=O)/C(=C(/S)N(C)c2ccc(F)c(F)c2)C(=O)c2cc(Cl)ccc21` the inhibition in vivo at 10 mg/kg (Mus musculus [1]) was 62%.

`CN1C(=O)/C(=C(/S)N(C)c2ccccc2)C(=O)c2cc(-n3cccc3)ccc21` showed an inhibition in vivo at 10 mg/kg (Mus musculus [1]) of -10%.

For `CSCCN(C(=O)c1c(O)c2cc(SC)ccc2n(C)c1=O)c1ccccc1`, the inhibition in vivo at 32 mg/kg (Mus musculus [2]) was 65%.

For `CS/C(=N\c1ccccc1)c1c(O)c2cc(SC)ccc2n(C)c1=O`, the inhibition in vivo at 32 mg/kg (Mus musculus [2]) was 84%.

Work on `CN1C(=O)/C(=C(/S)N(C)c2ccc(OC(F)(F)F)cc2)C(=O)c2cc(Cl)ccc21` yielded an inhibition in vivo at 10 mg/kg (Mus musculus [1]) of 39%.

`CN1C(=O)/C(=C(/S)N(C)c2cccc(Cl)c2)C(=O)c2cc(Cl)ccc21` gave an inhibition in vivo at 10 mg/kg (Mus musculus [1]) of 63%.

Compound `CN1C(=O)/C(=C(/S)N(C)c2ccccc2)C(=O)c2cc(OC(F)(F)F)ccc21` has an inhibition in vivo at 10 mg/kg (Mus musculus [1]) of 19%.

In the case of `CN1C(=O)/C(=C(/S)N(C)c2ccccc2)C(=O)c2cc(Cl)ccc21`, the inhibition in vivo at 0.32 mg/kg (Mus musculus [6]) is reported as 52%, the inhibition in vivo at 1 mg/kg (Mus musculus [4]) is reported as 33% and the inhibition in vivo at 100 mg/kg (Mus musculus [7]) is reported as 77%. It also gave an inhibition in vivo at 10 mg/kg (Mus musculus [1]) of 64%, an inhibition in vivo at 0.01 mg/kg (Mus musculus [8]) of -3% and an inhibition in vivo at 3.2 mg/kg (Mus musculus [9]) of 85%. The inhibition in vivo at 1 mg/kg (Mus musculus [10]) was 85%, the inhibition in vivo at 3.2 mg/kg (Mus musculus [11]) was 83% and the inhibition in vivo at 0.1 mg/kg (Mus musculus [5]) was 22%. It also gave an inhibition in vivo at 1 mg/kg (Mus musculus [12]) of 73%, an inhibition in vivo at 0.32 mg/kg (Mus musculus [13]) of 67% and an inhibition in vivo at 32 mg/kg (Mus musculus [2]) of 100%.

`Cn1c(=O)c(/C(S)=N/c2ccccc2)c(O)c2cc(Cl)ccc21` gave an inhibition in vivo at 10 mg/kg (Mus musculus [1]) of 38%.

With `Cc1ccc(N(C)/C(S)=C2/C(=O)c3cc(Cl)ccc3N(C)C2=O)cc1` the inhibition in vivo at 10 mg/kg (Mus musculus [1]) was 23%.

`CN1C(=O)/C(=C(/S)N(C)c2ccc(Br)cc2)C(=O)c2cc(Cl)ccc21` gave an inhibition in vivo at 10 mg/kg (Mus musculus [1]) of 50%.

Compound `COc1ccc2c(c1)c(O)c(C(=S)N(C)c1ccccc1)c(=O)n2C` has an inhibition in vivo at 10 mg/kg (Mus musculus [1]) of 31% and an inhibition in vivo at 32 mg/kg (Mus musculus [2]) of 99%.

`Cc1cc(Cl)cc2c1N(C)C(=O)/C(=C(/S)N(C)c1ccccc1)C2=O` was tested, and the inhibition in vivo at 10 mg/kg (Mus musculus [1]) was 17%.

`CN(C(=O)c1c(O)c2ccccc2n(C)c1=O)c1ccccc1` [ROQUINIMEX] was tested, and the inhibition in vivo at 1 mg/kg (Mus musculus [4]) was 13%, the inhibition in vivo at 100 mg/kg (Mus musculus [7]) was 49% and the inhibition in vivo at 10 mg/kg (Mus musculus [1]) was 41%.

`CSc1ccc2c(c1)c(O)c(C(=S)N(C)c1ccccc1)c(=O)n2C` showed an inhibition in vivo at 10 mg/kg (Mus musculus [1]) of 32% and an inhibition in vivo at 32 mg/kg (Mus musculus [2]) of 99%.
